According to ChEMBL document CHEMBL1146375, “Synthetic studies on novel benzimidazolopeptides with antimicrobial, cytotoxic and anthelmintic potential” (2007):
Values after ≈ are worked out from the molar mass of the structure shown.

What was measured:
Staphylococcus aureus [1] = assay: Antibacterial activity against Staphylococcus aureus NCIM 2079 after 18 hrs by tube dilution method; assay type: functional; details: NCIM 2079, 18 h
Method in brief: (§1)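 Tube dilution MIC. Stock diluted in sterile broth to seven concentrations from 200 to 3.1 […]. Each tube inoculated with one loopful of test bacterium and incubated 18 h at 37 °C. MIC read from presence or absence of growth.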

Pseudomonas aeruginosa [2] = assay: Antibacterial activity against Pseudomonas aeruginosa NCIM 2034 after 18 hrs by disc diffusion method; assay type: functional
Method in brief: (§2)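 Modified Kirby-Bauer disc diffusion. Plates inoculated with spore suspension (about 6 × 10⁴ spores mL^-1). Sterile 6 mm paper discs carried test samples at 10 mg mL^-1; ciprofloxacin disc as reference, DMF disc as negative control. Plates held 18 h at 37 °C. Inhibition zone diameters (mm) averaged over triplicate sets.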

Eudrilus [3] = assay: Anthelmintic activity against Eudrilus sp. assessed as mean paralyzing time; assay type: functional
Method in brief: (§3)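 Earthworms exposed to test suspensions at 2 mg mL^-1 (0.2% w/v), made by triturating compound with Tween 80 (0.5%) and distilled water, then mechanically stirred 30 min. Mebendazole suspension prepared alike as reference. Paralysis and death times recorded; death confirmed by no movement in 50 °C water. Means from triplicate sets.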

Escherichia coli [4] = assay: Antibacterial activity against Escherichia coli NCIM 2065 after 18 hrs by tube dilution method; assay type: functional; details: NCIM 2065, 18 h
Microsporum audouinii [5] = assay: Antifungal activity against Microsporum audouinii MUCC 545 after 48 hrs by disc diffusion method; assay type: functional
Method in brief: (§4)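 Agar well diffusion on plates inoculated with spore suspension in normal saline from cultures on Sabouraud's broth. Wells punched and loaded with test samples or griseofulvin at 10 mg mL^-1, with DMSO as negative control. Incubated 48 h at 37 °C.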

Trichophyton benhamiae [6] = assay: Antifungal activity against Trichophyton mentagrophytes MUCC 665 after 48 hrs by tube dilution method; assay type: functional, Arthroderma benhamiae
Method in brief: (§5)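 Tube dilution MIC as for bacteria (seven concentrations, 200–3.1 […]), with DMSO in place of DMF. Tubes inoculated with fungal culture and incubated 48 h at 37 °C. MIC read from presence or absence of growth.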

Staphylococcus aureus [7] = assay: Antibacterial activity against Staphylococcus aureus NCIM 2079 after 18 hrs by disc diffusion method; assay type: functional; method in brief: as §2
Pseudomonas aeruginosa [8] = assay: Antibacterial activity against Pseudomonas aeruginosa NCIM 2034 after 18 hrs by tube dilution method; assay type: functional; details: NCIM 2034, 18 h; method in brief: as §1
[9] = Anthelmintic activity against Megascoplex konkanensis ICARBC 211 assessed as mean death time; assay type: functional; method in brief: as §3
Escherichia coli [10] = assay: Antibacterial activity against Escherichia coli NCIM 2065 after 18 hrs by disc diffusion method; assay type: functional; method in brief: as §2
Pontoscolex corethrurus [11] = assay: Anthelmintic activity against Pontoscolex corethrurus ICARBC 408 assessed as mean paralyzing time; assay type: functional; method in brief: as §3
[12] = Anthelmintic activity against Megascoplex konkanensis ICARBC 211 assessed as mean paralyzing time; assay type: functional; method in brief: as §3
Eudrilus [13] = assay: Anthelmintic activity against Eudrilus sp. assessed as mean death time; assay type: functional
Method in brief: (§6)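 Earthworms exposed to test suspensions at 2 mg mL−1, prepared by triturating compound with Tween 80 (0.5%) and distilled water, stirring 30 min, then diluting to 0.2% w/v. Mebendazole suspension was made the same way. Death was confirmed by moving worms into 50 °C warm water and looking for movement. Mean death time (min) taken from triplicate sets.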

Aspergillus niger = assay: Antifungal activity against Aspergillus niger MUCC 177 after 48 hrs by disc diffusion method; assay type: functional; method in brief: as §4
Bacillus subtilis [14] = assay: Antibacterial activity against Bacillus subtilis NCIM 2063 after 18 hrs by tube dilution method; assay type: functional; details: NCIM 2063, 18 h; method in brief: as §1
Candida albicans [15] = assay: Antifungal activity against Candida albicans MUCC 29 after 48 hrs by disc diffusion method; assay type: functional; method in brief: as §4
Microsporum audouinii [16] = assay: Antifungal activity against Microsporum audouinii MUCC 545 after 48 hrs by tube dilution method; assay type: functional; method in brief: as §5
Bacillus subtilis [17] = assay: Antibacterial activity against Bacillus subtilis NCIM 2063 after 18 hrs by disc diffusion method; assay type: functional; method in brief: as §2
Pontoscolex corethrurus [18] = assay: Anthelmintic activity against Pontoscolex corethrurus ICARBC 408 assessed as mean death time; assay type: functional; method in brief: as §6
Trichophyton benhamiae [19] = assay: Antifungal activity against Trichophyton mentagrophytes MUCC 665 after 48 hrs by disc diffusion method; assay type: functional, Arthroderma benhamiae; method in brief: as §4
Candida albicans [20] = assay: Antifungal activity against Candida albicans MUCC 29 after 48 hrs by tube dilution method; assay type: functional; method in brief: as §5

SMILES	MIC (Staphylococcus aureus [1]) [µg/mL]	inhibition zone (IZ) (Pseudomonas aeruginosa [2]) [mm]	Time (Eudrilus [3]) [min]	MIC (Escherichia coli [4]) [µg/mL]	inhibition zone (IZ) (Microsporum audouinii [5]) [mm]	MIC (Trichophyton benhamiae [6]) [µg/mL]	inhibition zone (IZ) (Staphylococcus aureus [7]) [mm]	MIC (Pseudomonas aeruginosa [8]) [µg/mL]	TIME [9] [h]	inhibition zone (IZ) (Escherichia coli [10]) [mm]	Time (Pontoscolex corethrurus [11]) [min]	TIME [12] [h]	Time (Eudrilus [13]) [min]	inhibition zone (IZ) (Aspergillus niger) [mm]	MIC (Bacillus subtilis [14]) [µg/mL]	inhibition zone (IZ) (Candida albicans [15]) [mm]	MIC (Microsporum audouinii [16]) [µg/mL]	inhibition zone (IZ) (Bacillus subtilis [17]) [mm]	Time (Pontoscolex corethrurus [18]) [min]	inhibition zone (IZ) (Trichophyton benhamiae [19]) [mm]	also measured
COC(=O)[C@H](Cc1c[nH]c2ccccc12)NC(=O)c1cc(-c2nc3ccc([N+](=O)[O-])cc3[nH]2)ccc1O	12.5 (≈ 25 µM)	20	13.37	12.5 (≈ 25 µM)	10	6 (≈ 12 µM)	12	12.5 (≈ 25 µM)	0.374	16	17.02	0.218	23.93	16	6 (≈ 12 µM)	20	12.5 (≈ 25 µM)	12	29.41	17	MIC (Candida albicans [20]): 6 µg/mL (≈ 12 µM)
O=C(O)CNC(=O)CNC(=O)c1cc(-c2nc3ccc([N+](=O)[O-])cc3[nH]2)ccc1O	12.5 (≈ 30.2 µM)	22	25.5	12.5 (≈ 30.2 µM)	13	6 (≈ 14.5 µM)	9	6 (≈ 14.5 µM)	0.601	16	31.18	0.451	36.7	17	25 (≈ 60.5 µM)	18	6 (≈ 14.5 µM)	9	42.26	16	MIC (Candida albicans [20]): 6 µg/mL (≈ 14.5 µM)
CC[C@H](C)[C@H](NC(=O)[C@H](CC(C)C)NC(=O)c1cc(-c2nc3cc(C)c(C)cc3[nH]2)ccc1O)C(=O)OC	12.5 (≈ 23.9 µM)	20	25.69	12.5 (≈ 23.9 µM)	12	6 (≈ 11.5 µM)	10	6 (≈ 11.5 µM)	0.569	16	29.83	0.425	36.12	19	6 (≈ 11.5 µM)	19	6 (≈ 11.5 µM)	15	41.53	13	MIC (Candida albicans [20]): 6 µg/mL (≈ 11.5 µM)
COC(=O)[C@H](Cc1cnc[nH]1)NC(=O)c1cc(I)c(-c2nc3cc(C)c(C)cc3[nH]2)c(I)c1	12.5 (≈ 18.7 µM)	24	34.34	12.5 (≈ 18.7 µM)	11	12.5 (≈ 18.7 µM)	12	6 (≈ 8.97 µM)	0.758	18	34.14	0.488	46.3	14	6 (≈ 8.97 µM)	18	25 (≈ 37.4 µM)	16	47.82	12	MIC (Candida albicans [20]): 6 µg/mL (≈ 8.97 µM)
COC(=O)[C@H](Cc1ccc(O)cc1)NC(=O)[C@H](Cc1cnc[nH]1)NC(=O)c1ccc(-c2nc3cc(C)c(C)cc3[nH]2)cc1	12.5 (≈ 21.5 µM)	19	13.49	25 (≈ 43.1 µM)	8	6 (≈ 10.3 µM)	10	12.5 (≈ 21.5 µM)	0.377	15	17.55	0.228	23.98	16	6 (≈ 10.3 µM)	16	25 (≈ 43.1 µM)	14	29.18	13	MIC (Candida albicans [20]): 12.5 µg/mL (≈ 21.5 µM)
COC(=O)[C@H](Cc1ccccc1)NC(=O)[C@@H]1CCCN1C(=O)[C@@H]1CCCN1C(=O)c1ccc(-c2nc3cc(C)c(C)cc3[nH]2)cc1	25 (≈ 40.2 µM)	20	32.82	25 (≈ 40.2 µM)	9	6 (≈ 9.65 µM)	8	6 (≈ 9.65 µM)	1.04	16	49.35	0.613	53.34	14	12.5 (≈ 20.1 µM)	16	25 (≈ 40.2 µM)	13	72.24	13	MIC (Candida albicans [20]): 6 µg/mL (≈ 9.65 µM)
COC(=O)[C@H](Cc1ccc(O)cc1)NC(=O)[C@H](C)NC(=O)[C@H](Cc1c[nH]c2ccccc12)NC(=O)c1cc(-c2nc3cc(C)c(C)cc3[nH]2)ccc1O	12.5 (≈ 17.4 µM)	21	13.41	12.5 (≈ 17.4 µM)	11	6 (≈ 8.37 µM)	10	6 (≈ 8.37 µM)	0.379	16	17.6	0.228	24.07	16	12.5 (≈ 17.4 µM)	17	12.5 (≈ 17.4 µM)	13	29.34	14	MIC (Candida albicans [20]): 6 µg/mL (≈ 8.37 µM)
COC(=O)[C@@H]1CCCN1C(=O)[C@H](Cc1cnc[nH]1)NC(=O)c1cc(I)c(-c2nc3cc(C)c(C)cc3[nH]2)c(I)c1	12.5 (≈ 16.3 µM)	24	13.48	12.5 (≈ 16.3 µM)	9	6 (≈ 7.83 µM)	11	6 (≈ 7.83 µM)	0.379	17	17.52	0.229	23.98	13	6 (≈ 7.83 µM)	16	25 (≈ 32.6 µM)	14	29.58	12	MIC (Candida albicans [20]): 6 µg/mL (≈ 7.83 µM)
COC(=O)[C@H](Cc1ccccc1)NC(=O)c1cc(-c2nc3cc(C)c(C)cc3[nH]2)ccc1O	12.5 (≈ 28.2 µM)	24	26.78	12.5 (≈ 28.2 µM)	9	6 (≈ 13.5 µM)	10	6 (≈ 13.5 µM)	0.592	17	30.34	0.437	37.74	17	6 (≈ 13.5 µM)	17	25 (≈ 56.4 µM)	14	42.56	15	MIC (Candida albicans [20]): 6 µg/mL (≈ 13.5 µM)
COC(=O)[C@@H]1CCCN1C(=O)[C@@H]1CCCN1C(=O)[C@@H]1CCCN1C(=O)c1cc(-c2nc3ccc([N+](=O)[O-])cc3[nH]2)ccc1O	12.5 (≈ 20.7 µM)	27	26.67	25 (≈ 41.3 µM)	13	12.5 (≈ 20.7 µM)	11	6 (≈ 9.92 µM)	0.569	17	30.59	0.425	37.44	17	6 (≈ 9.92 µM)	24	6 (≈ 9.92 µM)	14	40.38	17	MIC (Candida albicans [20]): 6 µg/mL (≈ 9.92 µM)
